SR-BI uptake up: SR-BI HDL lipid transfer activation | CHO ldlA[mSR-BI] cells, DiI-HDL uptake fluorescence, 3 h; 100 = double the neutral-control signal | activation, % at 12.5 µM | 320,000 compounds, 0.096% hits | AID 504775;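 active = mean replicate activation of at least 60% and every replicate at or above 60%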;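 note: 0% = median plate neutral-control signal and 100% = twice that signal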
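Test system: SR-BI-overexpressing, LDLR-lacking CHO cells. Measured by: DiI fluorescence, bottom read. Medium: Ham's F12 with 0.5% BSA, HEPES 25 mM, pH 7.4. Timing: 3 h uptake period with compound, 37 °C.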
ANO1 activ: mouse TMEM16A channel activation, primary screen | Q8BHY3 | HEK293 TMEM16A/YFP-H148Q/I152L, iodide quench fluorescence; hits give low values | B-score at 10 µM | 340,000 compounds, 0.3% hits;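 active = fluorescence-ratio B-score plate-corrected deviation score at least 3 library SD below zero, with starting fluorescence score within 5 deviations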;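 note: channel opened by trigger with iodide after compound preincubation; score built on the fluorescence ratio of max minus min over baseline; more negative score means more quench and so TMEM16A activation or potentiation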
ANO1 block: inhibitors of mouse TMEM16A calcium-activated chloride channel; AID 588511; HEK293 TMEM16A/YFP iodide influx fluorescence, ionomycin; normalized B-score (activity score, 25-100; higher = stronger inhibition) at 10 µM; 310,000 compounds, 1.2% hits; Q8BHY3;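 active = ratio plate-corrected score three or more library SD toward inhibition, starting fluorescence score within five deviations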;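 note: score derived from kinetic fluorescence span divided by baseline fluorescence per well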
Kir21 block: inhibitors of mouse Kir2.1 inward-rectifier potassium channel | P35561 | HEK293-Kir2.1, FluxOR thallium flux fluorescence; hits give low values | B-score at 10 µM | 310,000 compounds, 0.85% hits | AID 1672;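 active = fluorescence ratio B-score at or below minus 3 SD of library scores, with starting-brightness B-score within 2 SD, cut at about -4.2 in these data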;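 note: channel flux triggered by added potassium and thallium sulfate stimulus; B-score of peak minus minimum fluorescence over baseline after thallium stimulus; more negative B-score means stronger Kir2.1 block with less thallium influx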
SR-BI HDL uptake: inhibitors of mouse SR-BI mediated HDL lipid uptake; Q61009; ldlA[mSR-BI] CHO cells, DiI-HDL uptake fluorescence, 3 h; inhibition, % at 12.5 µM; 320,000 compounds, 0.96% hits; AID 488896;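 active = mean replicate inhibition of at least 70% and a set share of replicates each scoring 70 or more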;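 note: 0% = median of neutral control wells and 100% = median of positive control wells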
Target sequence (Q61009 whole entry, looked up): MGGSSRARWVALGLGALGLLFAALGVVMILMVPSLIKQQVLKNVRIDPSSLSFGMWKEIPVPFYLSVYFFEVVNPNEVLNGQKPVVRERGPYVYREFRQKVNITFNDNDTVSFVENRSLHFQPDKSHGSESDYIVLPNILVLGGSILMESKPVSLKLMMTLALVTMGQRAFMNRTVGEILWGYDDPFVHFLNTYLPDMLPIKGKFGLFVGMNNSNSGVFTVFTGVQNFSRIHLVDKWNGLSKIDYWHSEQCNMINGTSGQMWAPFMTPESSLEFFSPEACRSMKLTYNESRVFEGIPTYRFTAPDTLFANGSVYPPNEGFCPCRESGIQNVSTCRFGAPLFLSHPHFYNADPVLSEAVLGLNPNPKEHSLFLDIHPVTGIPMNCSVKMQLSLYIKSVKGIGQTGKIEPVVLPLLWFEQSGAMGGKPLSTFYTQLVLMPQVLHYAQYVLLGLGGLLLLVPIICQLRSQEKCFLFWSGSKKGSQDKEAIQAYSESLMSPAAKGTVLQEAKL
DNA FID counter: fluorescent intercalator displacement, NS3 helicase counter-screen; 290,000 compounds, 0.17% hits; DNA fluorescent intercalator displacement, fluorescence; inhibition, % at 7.9 µM; in the data active = inhibition above about 37%;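 note: 0% = vehicle and 100% = reference compound; higher means more ethidium bromide displaced from hairpin DNA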
Numbers without * were called inactive; i = inactive; . = no result given. Hits are enriched below; roughly 3% of the tested compounds scored in any of these assays.

SMILES | SR-BI uptake up | ANO1 activ | ANO1 block | Kir21 block | SR-BI HDL uptake | DNA FID counter
O=C(OCC(=O)c1ccccc1Br)c1ccncc1 | 13.8 | i | i | 0.04 | -13.8 | -11.1
CNC(=O)c1nnsc1S(=O)c1ccc(Cl)cc1 (configuration not stated) | -3.9 | i | . | -7.62* | 3.9 | 10.9
CC1=CC(C)(C)N(C(=O)CNC2CCCCC2)c2cc(C)ccc21 | 4.9 | i | i | -6.05* | -4.9 | 17.2
COc1ccc2c(c1OC)C(=O)N(c1cccc(C)c1)C2=O | 4.1 | -4.86* | i | -0.58 | -4.1 | -14.3
O=C1NC(=Nc2ccc(Cl)cc2)/C(=C/c2ccco2)S1 | -82.0 | i | i | 0.92 | 82.0* | -2.6
CCOc1ccccc1NC(=O)CSc1nc2c(c(=O)n1C)SC(C)C2 (configuration not stated) | -44.6 | i | i | -5.51* | 44.6 | -13.9
Cc1ccc(S(=O)(=O)/N=C2/NC(=O)/C(=C/c3ccc(Br)o3)S2)cc1 | 11.3 | i | 25* | -0.37 | -11.3 | -10.6
N=c1sccn1CC(=O)Nc1ccc(Cl)cc1[N+](=O)[O-] | . | i | i | 0.12 | . | 4.3
COc1ccccc1C(=O)NCCC(=O)NC1CCCCCC1 | -12.0 | i | . | . | 12.0 | .
COC(=O)C1=C(C)N=C2SC(C#N)=C(N)N2C1c1ccc(OC)cc1 (configuration not stated) | . | i | i | -0.15 | . | 0.0
O=S(=O)(c1cccs1)N1CCN(CC(O)COc2cc(Cl)ccc2Cl)CC1 (configuration not stated) | 12.1 | -14.5* | 25* | . | -12.1 | -5.7
COc1cccc(Nc2nc(-c3cccc(N4C(=O)c5ccccc5C4=O)c3)cs2)c1 | -91.2 | i | i | -1.26 | 91.2* | 6.5
CN(C)CCCNc1cc(C(C)(C)C)nc2c(-c3ccccc3)cnn12 | -5.7 | i | i | -4.85* | 5.7 | 48.5*
COc1ccc([N+](=O)[O-])cc1NCC(=O)Nc1cc(S(=O)(=O)N2CCCCC2)ccc1C | -3.9 | i | . | . | 3.9 | .
CC(C)COCC(CN(Cc1ccccc1)c1ccccc1)N1CCCC1 (configuration not stated) | 15.0 | i | i | -6.3* | 13.8 | 29.9
COc1ccc(-c2oc(/N=C/N3CCOCC3)c(C#N)c2-c2ccc(OC)cc2)cc1 | -72.2 | i | i | -1.52 | 72.2* | -16.2
COc1ccc(-c2cc(C(=O)OCC(=O)NC3CC3)c3ccccc3n2)cc1OC | -72.4 | i | . | . | 72.4* | .
O=C(NCc1ccccc1F)C1CCCN1C(=O)Nc1ccccc1 (configuration not stated) | 6.6 | i | i | 2.2 | -6.6 | -2.0
Cc1ccc2[nH]c(C(=O)N/N=C/c3ccccc3C(=O)O)c(-c3ccccc3)c2c1 | 7.0 | i | i | 0.6 | -7.0 | -19.6
O=C(COC(=O)C1CC2C=CC1C2)NCCc1ccccc1 (configuration not stated) | 240.1* | i | i | 0.79 | -240.1 | -15.4
CCN(CC)C(=O)C1c2ccccc2Oc2ccccc21 | 43.2 | i | i | -14.2 | -43.2 | -45.6
CN(CCN1CCOCC1)Cc1nc(-c2ccccc2)no1 | . | i | i | 3.45 | . | 9.3
O=c1cc(-c2ccc(O)c(O)c2)oc2cc(O[C@@H]3O[C@H](CO)[C@@H](O)[C@H](O)[C@H]3O)cc(O)c12 | 34.9 | -16* | . | . | -34.9 | .
N#C/C(=C(/O)c1ccc(C(=O)c2ccccc2)cc1)c1nc2ccccc2[nH]1 | 242.9* | i | i | -0.11 | -242.9 | -3.4
CCOC(=O)C1(Cc2ccccc2C(F)(F)F)CCN(CCCn2cccn2)CC1 | 7.5 | -6.57* | i | -1.68 | -7.5 | 17.1
SMILES | SR-BI uptake up | ANO1 activ | ANO1 block | Kir21 block | SR-BI HDL uptake | DNA FID counter
OCCCc1nc2ccccc2n1CCc1ccccc1 | -16.3 | i | i | -1 | 16.3 | -2.5
Cc1cccc(C)c1OCC(O)CNC(C)c1ccccc1 (configuration not stated) | -8.6 | i | i | -2.15 | 8.6 | 11.7
O=c1[nH]c(=S)[nH]c2nc(-c3ccccc3)cnc12 | 7.0 | i | i | 0.99 | -7.0 | .
CCc1nn(C(C)C(=O)Nc2cccc(C)c2C)c(=O)c2cc3occc3n12 (configuration not stated) | -22.1 | i | i | 0.57 | 22.1 | -21.9
O=C(CN1C(=O)NC2(CCc3ccccc32)C1=O)NCc1ccc(Cl)cc1 (configuration not stated) | 27.2 | i | . | . | -27.2 | .
CC(Oc1ccccc1)c1nnc(SCC(=O)NC2CC2)n1C (configuration not stated) | 20.5 | i | i | 0 | -20.5 | -8.6
N#Cc1sc2nc(N3CCCCC3)c3c(c2c1N)CCCC3 | -73.9 | i | i | 0.86 | 73.9* | -0.7
CCC(CC)NC(=O)CON=C1c2ccccc2-c2ccccc21 | -72.4 | i | i | -0.67 | 72.4* | -8.5
CCOC(=O)N1CCN(S(=O)(=O)c2ccc3c(c2)CCN3C(=O)C2CC2)CC1 | 6.6 | -18.4* | i | 0.28 | -6.6 | -17.0
O=C(N/N=C/c1ccc(O)c(O)c1)c1cccc(S(=O)(=O)N2CCCCC2)c1 | -3.7 | i | i | -1.22 | 3.7 | -9.7
Cc1cccc(N(C)C(=O)c2cc(S(=O)(=O)N3CCCC3)cn2C)c1 | 15.9 | i | i | 0.24 | -15.9 | -24.2
CC(=NNC(=O)c1ccncc1)c1ccccc1O | -55.4 | i | . | . | 55.4 | .
CCN(CC)CCNC(=O)C1CCN(S(=O)(=O)c2c(C)noc2/C=C/c2ccccc2F)CC1 | -7.1 | i | i | -4.59* | 7.1 | 28.2
CCOC(=O)c1cnc(SCC(=O)Nc2cc(C(F)(F)F)ccc2N2CCOCC2)nc1N | 11.0 | -7.12* | i | 0.44 | -11.0 | 5.0
CC(=O)c1ccccc1OCCCOc1cccc2cccnc12 | -40.6 | i | i | -0.23 | 40.6 | -28.6
CN(C(=O)COC(=O)c1ccccc1OCc1ccc(F)cc1)C1CCS(=O)(=O)C1 (configuration not stated) | -20.4 | i | . | . | 20.4 | .
CCOC(=O)c1c(NC(=O)CSc2nnnn2-c2ccccc2OCC)sc2c1CC(C)(C)NC2(C)C | -49.2 | i | i | -2.19 | 49.2 | .
Cn1c(-c2ccc3c(c2)OCO3)cnc1NCc1ccc(Cl)cc1 | 36.4 | i | i | -11.3* | -36.4 | 16.2
Cc1ccc(C(=O)NNC(=O)C2CCN(C(=O)OC(C)(C)C)CC2)cc1 | -21.5 | i | i | -0.27 | 21.5 | -12.4
CCOC(=O)c1[nH]cnc1N=Nc1c(O)ccc2ccccc12 | -79.6 | i | i | -0.36 | 79.6* | -1.3
CCn1c(SC(C)C(=O)NC2CCCC2)nc2cc(S(N)(=O)=O)ccc21 (configuration not stated) | 1.0 | i | . | . | -1.0 | .
c1nc2n(n1)C1=C(CCCC1)C1(CCCCC1)N2 | -8.8 | -4.83* | i | 1.62 | 8.8 | -2.7

Screening results as filed in PubChem BioAssay.
